In ChEMBL document CHEMBL1128448, “Synthesis and antifungal activity of new azole derivatives containing an N-acylmorpholine ring” (1995):
Values after ≈ are worked out from the molar mass of the structure shown.

Tests used:
[1] = test system: Meyerozyma guilliermondii; assay: In vitro evaluation of minimum inhibitory concentration against Candida guilliermondii 26; format: functional
In short: (§1)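 Stocks are 800 μg/mL in 50% ethanol. Each plate gets 10 μL of inoculum at 10^5 cfu/mL. Incubation at 25 °C, 48 h for yeasts and 120 h for dermatophytes and molds. Organisms are ATCC strains or clinical isolates.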

Candida parapsilosis [2] = assay: Evaluation of In vitro antifungal activity against Candida parapsilosis ATCC 141095 by broth macro dilution method; format: functional; conditions: Lodderomyces parapsilosis
In short: (§2)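 Yeast MIC and MFC by broth macrodilution per NCCLS M27-P in RPMI-1640 buffered with 0.165 M MOPS. Fluconazole in sterile water, other drugs in DMSO. C. parapsilosis ATCC 22019 is the reference strain in each run. MIC is the lowest concentration with turbidity ≤ the 80% inhibition standard. For MFC, 0.04 mL from clear tubes is plated on Sabouraud agar; MFC is the lowest concentration giving ≤1 colony.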

Candida albicans [3] = assay: In vivo evaluation of minimum inhibitory concentration against Candida albicans 60; format: functional
In short: (§3)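 Broth macrodilution MIC following NCCLS M27-P, in RPMI-1640 buffered with 0.165 M MOPS. Fluconazole was dissolved in water and other drugs in DMSO. C. parapsilosis ATCC 22019 served as the reference strain in every run. MIC was the lowest concentration giving turbidity at or below the 80% inhibition standard.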

Candida tropicalis = assay: Evaluation of In vitro antifungal activity against Candida tropicalis 50 by broth macro dilution method; format: functional; in short: as §2
Nakaseomyces glabratus = assay: Evaluation of In vitro antifungal activity against Torulopsis glabrata 78 by broth macro dilution method; format: functional; in short: as §2
Aspergillus niger = assay: In vitro evaluation of minimum inhibitory concentration against Aspergillus niger 18; format: functional; in short: as §1
Pichia kudriavzevii [4] = assay: In vitro evaluation of minimum inhibitory concentration against Candida krusei 70; format: functional; in short: as §1
Mus musculus [5] = assay: In vivo evaluation of % survival rate after peroral administration on 7th day at dose 0.5 mg/kg; format: functional; conditions: route oral, 0.5 mg/kg
Candida albicans [6] = assay: Evaluation of In vitro antifungal activity against Candida albicans 31 by broth macro dilution method; format: functional; in short: as §2
Mus sp. [7] = assay: In vivo evaluation of % survival rate after peroral administration on 9th day at dose 0.5 mg/kg; format: functional; conditions: route oral, 0.5 mg/kg
Aspergillus fumigatus = assay: In vitro evaluation of minimum inhibitory concentration against Aspergillus fumigatus 33; format: functional; in short: as §1
Candida albicans [8] = assay: Evaluation of In vitro antifungal activity against Candida albicans 76 by broth macro dilution method; format: functional; in short: as §2
Mus sp. [9] = assay: In vivo evaluation of % survival rate after peroral administration on 9th day at dose 1 mg/kg; format: functional; conditions: route oral, 1 mg/kg
Aspergillus flavus = assay: In vitro evaluation of minimum inhibitory concentration against Aspergillus flavus 19; format: functional; in short: as §1
Rhodotorula mucilaginosa = assay: In vitro evaluation of minimum inhibitory concentration against Rhodotorula rubra 16; format: functional; in short: as §1
Pichia kudriavzevii [10] = assay: Evaluation of In vitro antifungal activity against Candida krusei 70 by broth macro dilution method; format: functional; in short: as §2
Candida albicans [11] = assay: Evaluation of In vitro antifungal activity against Candida albicans 60 by broth macro dilution method
Candida albicans [12] = assay: In vivo evaluation of minimum inhibitory concentration against Candida albicans 406; format: functional; in short: as §3
Cryptococcus neoformans = assay: Evaluation of In vitro antifungal activity against Cryptococcus neoformans 87 by broth macro dilution method; format: functional; in short: as §2
Rattus norvegicus [13] = assay: In vivo evaluation of antifungal activity against vaginal candidosis in rat at dose 0.1 mg/kg on 15th day; format: functional
In short: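 Groups of 10 female Wistar rats given estradiol 25 mg/kg sc on day -5, then vaginally inoculated with C. albicans on day 0. Infection is confirmed by culture of day-3 swabs. Compound is dosed orally once daily on days 3–5; controls get vehicle. Cure is scored by culture of vaginal swabs taken on days 10 and 15.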

Candida albicans [14] = assay: Evaluation of In vitro antifungal activity against Candida albicans C52 by broth macro dilution method; format: functional; in short: as §2
Candida parapsilosis [15] = assay: Evaluation of In vitro antifungal activity against Candida parapsilosis ATCC 22019 by broth macro dilution method; format: functional; conditions: Lodderomyces parapsilosis; in short: as §2
Mus musculus [16] = assay: In vivo evaluation of % survival rate after peroral administration on 5th day at dose 0.5 mg/kg(as a water solution in (hydroxypropyl -beta-cyclodextrin)); format: functional; conditions: route oral
In short: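 Groups of 10 male mice were infected iv with 0.2 mL of C. albicans at (2-8) × 10^7 cfu/mL. Oral doses were given at 1, 4 and 24 h post-infection. Vehicle-only controls were included, with at least 90% control mortality by day 3. Percent survival was recorded on days 3, 5, 7 and 9.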

Candida parapsilosis [17] = assay: Evaluation of In vitro antifungal activity against Candida parapsilosis C292 by broth macro dilution method; format: functional; conditions: Lodderomyces parapsilosis; in short: as §2
Rattus norvegicus [18] = assay: In vivo evaluation of antifungal activity against vaginal candidosis in rat at dose 0.25 mg/kg on 10th day; format: functional
In short: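 Groups of 10 female Wistar rats given estradiol 25 mg/kg sc on day -5, infected intravaginally with C. albicans by sterile swab on day 0; infection confirmed on day 3 by swab culture (TSB, then Sabouraud agar). Oral dosing once daily on days 3, 4, 5; vehicle controls. Vaginal swabs cultured on days 10 and 15; read-out % cured (culture-negative).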

Microsporum canis = assay: In vitro evaluation of minimum inhibitory concentration against Microsporum canis 47; format: functional; in short: as §1

C[C@H]1N(C(=O)c2ccc(C(F)(F)F)cc2)CCO[C@@]1(Cn1cncn1)c1ccc(F)cc1F (stereo in doubt; (-)-41)
MIC [1]: 20 µg/mL (≈ 42.9 µM) | MFC (Candida parapsilosis [2]): > 64 µg/mL | MIC (Candida parapsilosis [2]): 32 µg/mL (≈ 68.6 µM) | MIC (Candida albicans [3]): 0.31 µg/mL (≈ 0.665 µM) | MFC (Candida tropicalis): > 64 µg/mL | MIC (Candida tropicalis): 16 µg/mL (≈ 34.3 µM) | MFC (Nakaseomyces glabratus): > 64 µg/mL | MIC (Nakaseomyces glabratus): 16 µg/mL (≈ 34.3 µM) | MIC (Aspergillus niger): 80 µg/mL (≈ 172 µM) | MIC (Pichia kudriavzevii [4]): 40 µg/mL (≈ 85.8 µM) | Survival (Mus musculus [5]): 70% | MFC (Candida albicans [6]): > 64 µg/mL | MIC (Candida albicans [6]): 0.125 µg/mL (≈ 0.268 µM) | Survival (Mus sp. [7]): 40% | MIC (Aspergillus fumigatus): 40 µg/mL (≈ 85.8 µM) | MFC (Candida albicans [8]): > 64 µg/mL | MIC (Candida albicans [8]): 0.125 µg/mL (≈ 0.268 µM) | Survival (Mus sp. [9]): 70% | MIC (Aspergillus flavus): 40 µg/mL (≈ 85.8 µM) | MIC (Rhodotorula mucilaginosa): 5 µg/mL (≈ 10.7 µM) | MFC (Pichia kudriavzevii [10]): > 64 µg/mL | MIC (Pichia kudriavzevii [10]): 32 µg/mL (≈ 68.6 µM) | MFC (Candida albicans [11]): > 64 µg/mL | MIC (Candida albicans [12]): 0.15 µg/mL (≈ 0.322 µM) | MFC (Cryptococcus neoformans): > 64 µg/mL | MIC (Cryptococcus neoformans): 2 µg/mL (≈ 4.29 µM) | Cure rate (Rattus norvegicus [13]): 20% | MFC (Candida albicans [14]): > 64 µg/mL | MIC (Candida albicans [14]): 0.125 µg/mL (≈ 0.268 µM) | MFC (Candida parapsilosis [15]): 4 µg/mL (≈ 8.58 µM) | MIC (Candida parapsilosis [15]): 2 µg/mL (≈ 4.29 µM) | survival at 0.5 mg/kg (Mus musculus [16]): 100% | MFC (Candida parapsilosis [17]): > 64 µg/mL | MIC (Candida parapsilosis [17]): 2 µg/mL (≈ 4.29 µM) | Cure rate (Rattus norvegicus [18]): 40% | MIC (Microsporum canis): 20 µg/mL (≈ 42.9 µM)
